test: Toxicity liver stage against HepG2, at 10uM; type: cell-based; parameters: test concentration 10 uM, cell line HepG2-A16-CD81EGFP; conditions: human, HepG2-A16-CD81EGFP cells; read-out: INHIBITION
Outline: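 Uninfected HepG2-A16-CD81EGFP cells, 3 × 10^3 per well, 1536-well, plated on prespotted compound at 10 μM final, parasite-free screening media added to match infected plates; puromycin 10 μM positive, DMSO 0.5% negative; run in parallel with 48 h PbLuc assay at 37 °C, 5% CO2; viability by CellTiter-Glo luminescence, normalized to controls.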

| SMILES | cytotoxicity at 10 µM [%] |
| --- | --- |
| Cc1nc(C)c(CN2CCOC(Cc3ccccc3Cl)C2)nc1C (stereo unspecified) | 5.32 |
| NC(=O)c1cccc2nc([C@H]3CCN(Cc4ccccc4F)C3)[nH]c12 | 20.8 |
| COCCC(=O)N1C[C@H]2CN(Cc3cccc(C)c3)C(=O)[C@H]2C1 | 2.05 |
| Cc1cccc(CN2C[C@@H]3CN(C(=O)C4CC=CC4)C[C@@H]3C2=O)n1 | 2 |
| CC(C)CC(=O)N1CC[C@@H]2CN(CC(=O)N(C)C)S(=O)(=O)[C@@H]2CC1 | 10 |
| CCN1C(=O)CC(c2cnn(C)c2)C12CCN(C(=O)c1ccoc1)CC2 (stereo unspecified) | 9.61 |
| CN1CCN(C(=O)N2CCCC2)Cc2cccnc21 | -3.66 |
| O=C(CCn1ccc2ccc(Br)cc21)NCc1ccc(C(=O)O)cc1 | 13.4 |
| CC(C)CCn1[nH]c(CNc2ccc(F)cc2)nc1=O | 11.3 |
| CCCOc1ccc(C2SCC(=O)Nc3c2c(=O)[nH]n3C(C)C)cc1 (stereo unspecified) | 5.95 |
| Cc1c(CCC(=O)Nc2ccc(Br)cn2)cnn1C | -6.14 |
| O=c1c2cc3c(cc2nnn1Cc1ccccc1)OCCO3 | 7.38 |
| Cc1nn(C)cc1-c1cc(-c2cn(C)nc2C)n(CC(=O)NC2CC2)n1 | 4.46 |
| COCCNC(=O)C(C)n1cc(Br)cn1 (stereo unspecified) | -15 |
| CCN1CCCc2cc(CN3CCc4nc(C)[nH]c(=O)c4C3)ccc21 | 0.13 |
| CC(C)n1nccc1C(=O)N1CCC(c2nnsc2S(C)(=O)=O)CC1 | -0.88 |
| COCC(=O)N1CCC(c2noc3nc(C)cc(C(F)(F)F)c23)CC1 | 2.78 |
| O=S1(=O)CCN(CCCc2ccc(Cl)cc2)CC1 | 1.91 |
| CCS(=O)(=O)CC(=O)NC(C)c1ccc(OCCC(C)C)cc1 (stereo unspecified) | 5.61 |
| O=C(NCCc1cc(F)ccc1F)NCC(O)C1CC1 (stereo unspecified) | -2.99 |
| O=C1NCC(C(=O)NCc2ccccc2CN2CCOCC2)N1 (stereo unspecified) | 3.64 |
| COCCC(C)NCc1ccccc1-n1ccnc1 (stereo unspecified) | 1.91 |
| COCC(=O)N1CCN(c2ncnc3cccc(F)c23)CC1 | 6.37 |

| SMILES | cytotoxicity at 10 µM [%] |
| --- | --- |
| CCc1cc(NCCCNS(C)(=O)=O)nc(-c2ccncc2)n1 | 3.62 |
| COc1ccc2c(c1)NC(=O)C2OC(=O)CCc1ccc(F)cc1 (stereo unspecified) | -4.71 |
| COCCOc1ccccc1NC(C)C(=O)NC(=O)NC(C)(C)C (stereo unspecified) | 1.47 |
| Cc1ccn2ncc(C(=O)N3CCCC(c4cc(C)[nH]n4)C3)c2n1 (stereo unspecified) | -8.02 |
| Cn1cc(CCC(=O)NS(=O)(=O)N2CCCc3ccccc32)cn1 | 14.6 |
| Cc1[nH]ccc1C(=O)NCC1CC(=O)N(CCc2ccccc2)C1 (stereo unspecified) | -1.92 |
| CN(c1ccc(F)cc1)S(=O)(=O)c1cc2c(c(C(=O)O)c1)OCCO2 | -5.79 |
| O=C(NCCCN1CCN(c2ncccn2)CC1)Nc1ccccn1 | -7.48 |
| Cc1ccccc1CN1CCCN(CCN2CCOC2=O)CC1 | -7.53 |
| c1cc(CCN2CCC(NCc3ccsc3)CC2)ccn1 | -11 |
| COCc1nc2cc(NCc3csc(C)n3)ccc2o1 | 0.873 |
| CCn1cc(CNCC(c2ccc(C)s2)N2CCOCC2)cn1 (stereo unspecified) | -8.65 |
| COc1ncccc1NC(=O)N1CCC(c2ccc(O)cc2)CC1 | 4.87 |
| COc1cccc2c1OCC(NC(=O)NCCC(N)=O)C2 (stereo unspecified) | -1.38 |
| COc1ccc(-c2cnc(CN3CCCC3CO)o2)cc1 (stereo unspecified) | 9.38 |
| Cc1nc(C)n(C2CCCN(C(=O)CCn3cncn3)C2)n1 (stereo unspecified) | -4.24 |
| Cn1cc(NC(=O)c2cccc(C(F)(F)F)c2)c(=O)n(C)c1=O | 0.49 |
| Cc1cc(N2CCOCC2)ccc1NC(C)c1nc(C(C)(C)C)no1 (stereo unspecified) | -12.7 |
| CCc1nnc2n1CC(CNCc1nnc(C(C)(C)C)o1)CC2 (stereo unspecified) | 3.18 |
| C[S+]([O-])c1cccc(NC(=O)N(CCC#N)Cc2ccccn2)c1 (stereo unspecified) | 10.6 |
| CC1COCCN1Cc1nc(C(C)(C)C)no1 (stereo unspecified) | 4.87 |
| CN(Cc1cnn(C)c1)C(=O)c1cc2ccccc2c(=O)[nH]1 | -5.64 |
| N#Cc1ccc(NCCCN2C(=O)COc3ccccc32)nc1 | 11 |

| SMILES | cytotoxicity at 10 µM [%] |
| --- | --- |
| O=C(Nc1c(F)cccc1Oc1ccccc1)C1CCS(=O)(=O)C1 (stereo unspecified) | 1.91 |
| NC(=O)CN1CCC(Nc2ccnc3ccc(Cl)cc23)CC1 | 31.8 |
| Cc1ccc(C2CSCCN2CC(=O)N2CCOCC2)cc1 (stereo unspecified) | 9.04 |
| CC(C)(C)C(=O)NCC(=O)NCCc1nc(C(F)(F)F)cs1 | 6.16 |
| O=C(NCc1cc[nH]n1)NCC(c1ccco1)N1CCCC1 (stereo unspecified) | 13.6 |
| Cc1ccc(CNC2CCN(CCc3ccncc3)CC2)cc1C | -8.92 |
| COCc1noc(C2(c3ccc(F)cc3)CCOCC2)n1 | -25.3 |
| CCc1nc(COc2ccc(OCc3cnn(C)c3)cc2)no1 | -14.9 |
| Cc1ccc(C(=O)N2CCSCC2)cc1NC(=O)Cn1cncn1 | -11.1 |
| Cc1cnn(CC(C)NCc2nc(-c3cccnc3)no2)c1 (stereo unspecified) | -8.86 |
| COCCCNc1nccc(-c2c[nH][nH]c2=O)n1 | 7.46 |
| CCOCCC(=O)N1CCCN(c2ccccc2C)CC1 | -7.68 |
| Cc1cc(C(=O)N2CC(O)CO2)c2ccc(C)c(C)c2n1 (stereo unspecified) | 11.3 |
| COCCN(C)[C@@H]1c2ccccc2C2(CCNCC2)[C@H]1O | -4.61 |
| N#Cc1cccc(NC2CC(=O)N(CCCc3ccccc3)C2)n1 (stereo unspecified) | 5.82 |
| O=C(Nc1ccccc1CCc1ccccn1)NC1CCOCC1 | 6.1 |
| CN1CCCN(C(=O)c2cccc(S(=O)(=O)NCC3(C)COC3)c2)CC1 | -6.63 |
| CCN(Cc1cc(Cl)ccc1OC)Cc1nccn1C | 1.87 |
| Nc1cc(-c2cc(C(=O)O)ccc2Cl)c2cc[nH]c2n1 | 1.94 |
| CN(CCCN1CCOCC1)[C@@H]1c2ccccc2C2(CCNCC2)[C@H]1O | -3.12 |
| O=C(NCCc1nc(-c2ccccn2)no1)c1ccc(C2CCCO2)s1 (stereo unspecified) | 5.65 |
| COc1ccc(F)c(-c2cc(C(=O)NC3CC3)ccn2)c1 | -1.36 |
| CCNc1ncc(CN2CCOC(Cc3cccc(OC)c3)C2)cn1 (stereo unspecified) | 0.583 |

| SMILES | cytotoxicity at 10 µM [%] |
| --- | --- |
| CCCOc1ccccc1NCC(=O)Nc1ccc(CC)cc1 | 6.37 |
| CC(=O)N1CCCN(C(C(=O)O)c2ccccc2OC(F)(F)F)CC1 (stereo unspecified) | 15.5 |
| c1ccc(CCCn2ccnc2-c2cn(C3CCNCC3)nn2)nc1 | -1.86 |
| COc1ccc(NC(=O)N2CCC3(CC2)NC(=O)CC3C(=O)O)c(C)c1 (stereo unspecified) | -7.34 |
| Fc1cnc(N2CCN(Cc3ccc(-c4cc[nH]n4)o3)CC2)nc1 | -6 |
| CC(C)N1CCC[C@H]1C(=O)NCC1CCN(c2cnn(C)c(=O)c2)CC1 | 4.75 |
| CCc1nnc(CN(CC)C(=O)C2CCC(=O)N(C3CCCC3)C2)o1 (stereo unspecified) | 2.01 |
| COCCN(C)CCN1CC2(CCN(C3CCOCC3)CC2)OC1=O | 4.5 |
| COc1cccc(-n2cc(CN(C)Cc3ccnc(C(C)C)n3)cn2)c1 | -1.29 |
| CC(=O)N1CCN(C[C@H]2CC[C@@H](Cc3ccc4c(c3)OCO4)O2)CC1 | -7.9 |
| Cc1[nH]ccc1C(=O)N1CCC(c2nnc(Cn3cccn3)n2C)CC1 | -11.5 |
| CC(C)CCc1noc(CN2CCCN(C(=O)c3ccco3)CC2)n1 | -7.06 |
| O=C(NC1CCCC1)N1CCCC(c2nccn2Cc2ccncc2)C1 (stereo unspecified) | -18.3 |
| Cn1cc(C(=O)N2CCC(Cc3nccs3)CC2)cn1 | 7.63 |
| COCCc1noc(CN2CCOC(CN(C)C)C2)n1 (stereo unspecified) | -1.04 |
| Cc1ccc(NC2CCN(C(=O)CCn3nc(C)cc3C)CC2)nn1 | -9.66 |
| Cc1ccc(C(=O)NC(CN2CCCC2=O)c2ccccc2)cn1 (stereo unspecified) | -4.6 |
| CCc1nc(CN2CCCC(NCc3cnc(C)s3)C2)no1 (stereo unspecified) | -9.26 |
| Cc1ccc(O)c(CNC2CCCN(Cc3noc(C4CC4)n3)C2)n1 (stereo unspecified) | -5.59 |
| CC(NC(=O)NCCCc1n[nH]c(N)c1C#N)c1ccccc1F (stereo unspecified) | -3.6 |
| O=C1CC(N(C(=O)c2ccc(F)c(F)c2)C2CC2)C(=O)N1 (stereo unspecified) | 2.1 |
| Cc1cnc(CN(C)C2CCN(Cc3nc4ccccc4s3)C2)o1 (stereo unspecified) | -7.97 |
| Cc1nc(C2CCCN2Cc2cc(=O)n(C)c(=O)n2C)no1 (stereo unspecified) | -0.222 |

| SMILES | cytotoxicity at 10 µM [%] |
| --- | --- |
| COCCn1cc(NC(=O)NC(C)Cc2c(F)cccc2F)cn1 (stereo unspecified) | -4.5 |
| c1ccc(Cc2noc(CN(Cc3cccs3)CC3CCCO3)n2)cc1 (stereo unspecified) | -5.77 |
| Cc1nccc(-c2cccc(NCC(=O)N3CCc4sccc4C3)c2)n1 | 1.06 |
| Cc1cnn(CC2CN(CC(=O)NCCc3cccs3)CCO2)c1 (stereo unspecified) | 1.88 |
| Cc1cn2c(n1)CCC(NC(=O)c1c[nH]c(C)n1)C2 (stereo unspecified) | -0.361 |
| Cc1ccc(NC(=O)N2CCN(Cc3noc(C4CC4)n3)CC2)cc1 | 4.88 |
| COCc1cccc(C(=O)N2CCCCC2c2nccs2)c1 (stereo unspecified) | -2.06 |
| Cc1ccc(OCCC(=O)N2CCN(c3cnccn3)CC2)cc1C | -12.2 |
| CN(C)c1ncc(-c2ccc(F)cc2)c(C2CNCCO2)n1 (stereo unspecified) | -5.68 |
| COCCN1CCCC2(CCC(=O)N2Cc2cccnc2)C1 (stereo unspecified) | 4.32 |
| c1c2c(nn1CC1CC1)C(CNC1CCOCC1)OCC2 (stereo unspecified) | 7.43 |
| Cc1noc(C)c1CN1C[C@H](OCC(=O)N(C)C)[C@H]2COC[C@H]21 | 7.61 |
| Cc1cnc(N2C[C@@H]3CN(Cc4ccco4)CCC[C@]3(C(=O)O)C2)nc1 | 7.25 |
| Cn1cc(N2CC3(CCN(CC4CC4)C3)CC2=O)cn1 (stereo unspecified) | 1.84 |
| COCCN1CCC2(CC1)CN(C(=O)Cc1cccnc1)CCO2 | -9.43 |
| CC(C)n1cnc2c1C(C(=O)NCCC#N)N(Cc1ccccc1)CC2 (stereo unspecified) | -7.2 |
| Cn1cccc1C(=O)N1C[C@H]2CN(Cc3cccs3)C[C@H]2C1 | 2.02 |
| Cc1cccc(CN2C(=O)C[C@H]3[C@@H]2CCN3Cc2nccs2)n1 | -2.92 |
| Cc1cccc(N2CCC3(CCN(Cc4ccccn4)CC3)CC2)n1 | 4.17 |
